Assay results collected from several papers.
ABHD6: Monoacylglycerol lipase ABHD6 (ABHD6, Homo sapiens, UniProt Q9BV23)
DRD4: D(4) dopamine receptor (DRD4, Homo sapiens, UniProt P21917)
Signal transducer and activator of transcription 6 SH2: Signal transducer and activator of transcription 6, SH2 (Homo sapiens, UniProt P42226)
Oprm1: Mu-type opioid receptor (Oprm1, Rattus norvegicus, UniProt P33535)

C=CCOC(Cn1ccnc1)c1ccc(Cl)cc1Cl (centres unmarked) gave an IC50 of 60000 to 70000 nM (Pleiotropic ABC efflux transporter of multiple drugs (PDR5, Saccharomyces cerevisiae S288c, UniProt P33302); transporter uptake; inhibitor).
With C[C@H](N)Cn1ncc2ccc3c(c21)CCCO3 the IC50 was 10800 nM (5-hydroxytryptamine receptor 5A (HTR5A, Homo sapiens, UniProt P47898); ligand displacement; radioligand).
COc1cccc(N(C)C(=O)Oc2nsnc2N2CCCCC2)c1 has an IC50 of 195 nM (ABHD6; enzyme activity; inhibitor; fluorescence; lysate).
COc1ccccc1OCCNCC(O)COc1cccc2[nH]c3ccccc3c12 (centres unmarked) has an IC50 of 20 nM (DRD4; ligand displacement; radioligand).
CC(=O)c1c(O)c(C)c(O)c(Cc2c(O)c3c(c(C(=O)/C=C/c4ccccc4)c2O)OC(C)(C)C=C3)c1O gave an IC50 of over 50000 nM (Protein-glutamine gamma-glutamyltransferase (TGM2, Homo sapiens, UniProt P21980); enzyme activity; inhibitor).
With CN(C(=O)Oc1nsnc1N1CCCCC1)c1cccc(-c2ccccc2)c1 the IC50 was 910 nM (ABHD6; enzyme activity; inhibitor; fluorescence; lysate).
For O=C(COc1ccc2cc(C(=O)Nc3ccccc3)ccc2c1)NCc1ccc(OP(=O)(O)O)c(OP(=O)(O)O)c1, the IC50 was 7170 nM (Signal transducer and activator of transcription 6 SH2; ligand displacement; FP).
The IC50 of CN(C(=O)Oc1nsnc1N1CCCCC1)c1ccc(Cl)cc1 is reported as 407 nM (ABHD6; enzyme activity; inhibitor; fluorescence; lysate).
With C[C@@H](NC(=O)[C@@H](N)Cc1ccc(O)cc1)C(=O)NCC(=O)N[C@H](CC(=O)NNC(=O)C[C@H](Cc1ccccc1)NC(=O)CNC(=O)[C@@H](C)NC(=O)[C@@H](N)Cc1ccc(O)cc1)Cc1ccccc1 the IC50 was 2.29 nM (Oprm1; ligand displacement; radioligand).
O=P(O)(O)Oc1ccccc1OP(=O)(O)O gave an IC50 of 36000 nM (Signal transducer and activator of transcription 6 SH2; ligand displacement; FP).
With CN(C(=O)Oc1nsnc1N1CCCCC1)c1ccc(F)cc1 the IC50 was 78 nM (ABHD6; enzyme activity; inhibitor; fluorescence; lysate).
C[C@@H](NC(=O)[C@@H](N)Cc1ccc(O)cc1)C(=O)NCCC(=O)N[C@@H](Cc1ccccc1)C(=O)NNC(=O)[C@H](Cc1ccccc1)NC(=O)CCNC(=O)[C@@H](C)NC(=O)[C@@H](N)Cc1ccc(O)cc1 gave an IC50 of 380 nM (Oprm1; ligand displacement; radioligand).
COc1cc2c(cc1OC)C(=O)C(CC1CCN(Cc3ccccc3)CC1)C2 (centres unmarked) gave an IC50 of 824 nM (DRD4; ligand displacement; radioligand).
CCN(CC)Cc1cc(Nc2ccnc3cc(Cl)ccc23)ccc1O has an IC50 of at least 250000 nM (Genome polyprotein, protease (Dengue virus type 2, UniProt P14340); enzyme activity; inhibitor).
